Laboratory results from ChEMBL document CHEMBL2021845, “Targeting anthracycline-resistant tumor cells with synthetic aloe-emodin glycosides” (ACS Med Chem Lett, 2011).
Active and inactive are the calls of the source. No cut-off for these calls is given here.

How the values were obtained:
[1] = test system: Nucleic Acid; assay: Binding affinity to Escherichia coli pBR322 DNA assessed as DNA migration at 200 uM after 15 mins by agarose gel electrophoresis; type: nucleic-acid assay
How it was run: (§1)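 Supercoiled plasmid pBR322 DNA was preincubated with compound at 200 or 20 μM. Samples were run on a 1% agarose gel for 4 h at 70 V and stained with ethidium bromide. Unwinding was judged qualitatively from the shift in migration of supercoiled DNA against a no-drug lane.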

[2] = Toxicity in Wistar rat erythrocytes assessed as hemolysis at 50 uM after 1 hr; type: cell-based, Erythrocyte; conditions: read-out: Activity
[3] = test system: MCF7; assay: Cytotoxicity against human MCF7 cells after 24 hrs by XTT assay; type: functional, cell-based; conditions: MCF7, 24 h
[4] = test system: SK-OV-3; assay: Cytotoxicity against human SKOV3 cells after 24 hrs by XTT assay; type: functional, cell-based; conditions: SK-OV-3, 24 h
[5] = test system: SK-OV-3; assay: Cytotoxicity against human SKOV3 cells assessed as cell viability at 20 uM after 24 hrs by XTT assay; type: functional; conditions: SK-OV-3, 24 h, read-out: Activity
[6] = Cytotoxicity against human lymphocytes assessed as cell viability at 20 uM after 24 hrs by XTT assay relative to untreated control; type: cell-based, Lymphocyte; conditions: read-out: Activity
How it was run: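 Normal human lymphocyte samples from two individuals; 24 h incubation with compound at 20 μM; viability expressed relative to an untreated cell control.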

[7] = test system: MCF7; assay: Cytotoxicity against doxorubicin-resistant human MCF7 cells assessed as cell viability at 20 uM after 24 hrs by XTT assay; type: functional; conditions: MCF7, 24 h, read-out: Activity
[8] = test system: OVCAR-3; assay: Cytotoxicity against human OVCAR3 cells after 24 hrs by XTT assay; type: functional, cell-based; conditions: OVCAR-3, 24 h
[9] = Cytotoxicity against human NAR cells after 24 hrs by XTT assay; type: functional, cell-based
[10] = (§2) Cytotoxicity against doxorubicin-resistant human NAR cells assessed as cell viability at 100 uM after 24 hrs by XTT assay; type: functional; conditions: read-out: Activity
How it was run: (§3)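 NAR ovarian cancer cells with P-glycoprotein efflux pump overexpression; 24 h exposure to compound up to 100 μM; cell viability read-out.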

[11] = test system: MOLT-4; assay: Cytotoxicity against human MOLT4 cells after 24 hrs by XTT assay; type: functional, cell-based; conditions: MOLT-4, 24 h
[12] = test system: Nucleic Acid; assay: Binding affinity to Escherichia coli pBR322 DNA assessed as DNA unwinding at 5 to 10 uM after 15 mins by agarose gel electrophoresis; type: nucleic-acid assay
[13] = test system: OVCAR-3; assay: Cytotoxicity against human OVCAR3 cells assessed as cell viability at 20 uM after 24 hrs by XTT assay; type: functional; conditions: OVCAR-3, 24 h, read-out: Activity
[14] = test system: OVCAR-3; assay: Cytotoxicity against human OVCAR3 cells assessed as induction of cell death at 10 uM after 24 hrs by trypan blue dye exclusion test; type: functional, cell-based
How it was run: (§4)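 Cells were incubated with 10 μM compound for 24 h. A trypan blue dye exclusion test in cell suspension then counted total and dye-stained (dead) cells against an untreated control.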

[15] = test system: Nucleic Acid; assay: Binding affinity to Escherichia coli pBR322 DNA assessed as DNA migration at 20 uM after 15 mins by agarose gel electrophoresis; type: nucleic-acid assay; how it was run: as §1
[16] = Drug uptake in doxorubicin-resistant human NAR cell plasma membrane at 5 uM after 2 hrs by confocal microscopic analysis; type: ADME, cell-based
How it was run: (§5)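 P-gp-overexpressing NAR ovarian cancer cells were incubated with 5 μM compound for 2 h, then fixed in paraformaldehyde. Plasma membranes were stained with carbocyanine tracer DiD. Confocal imaging used Ex/Em 488/525 nm for the drug and 640/685 nm for DiD, to localize drug in membrane versus cell interior.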

[17] = test system: NAR; assay: as §2; type: functional; how it was run: as §3
[18] = test system: NAR; assay: Cytotoxicity against human NAR cells assessed as induction of cell death at 10 uM after 24 hrs by trypan blue dye exclusion test; type: functional, cell-based; how it was run: as §4
[19] = Cellular uptake in doxorubicin-resistant human NAR cells at 5 uM after 2 hrs by confocal microscopic analysis; type: ADME, cell-based; how it was run: as §5
[20] = Cytotoxicity against human lymphocytes assessed as cell viability after 24 hrs by XTT assay relative to untreated control; type: cell-based; conditions: Lymphocyte
How it was run: (§6)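 Normal human lymphocytes from two individual donors were exposed to compound for 24 h or for a 3 h incubation. Viability was expressed relative to an untreated-cell control, and IC50 was derived per blood sample.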

[21] = Cytotoxicity against human lymphocytes assessed as cell viability after 3 hrs by XTT assay relative to untreated control; type: cell-based; conditions: Lymphocyte; how it was run: as §6

O=C1c2cccc(O)c2C(=O)c2c(O)cc(CO)cc21 [ALOE-EMODIN]
Activity [1]: inactive
hemolysis at 1 h, 50 µM [2]: 0%
IC50 [3]: > 20 µM
IC50 [4]: > 20 µM
viability at 20 µM [5]: 98%
viability at 24 h, 20 µM [6]: 77%
viability at 20 µM [7]: 77%
IC50 [8]: > 20 µM
IC50 [9]: > 100 µM
viability at 100 µM [10]: 78%
IC50 [11]: > 20 µM

C[C@@H]1O[C@@H](OCc2cc(O)c3c(c2)C(=O)c2cccc(O)c2C3=O)C[C@@H](N)[C@H]1O
Activity [1]: inactive
Activity [12]: inactive
IC50 [3]: 12.7 µM
IC50 [4]: 13.5 µM
IC50 [8]: 15.7 µM
IC50 [9]: 18 µM
IC50 [11]: 5.4 µM

C[C@H]1O[C@@H](OCc2cc(O)c3c(c2)C(=O)c2cccc(O)c2C3=O)C[C@H](N)[C@@H]1O
Activity [1]: inactive
Activity [12]: inactive
IC50 [3]: > 20 µM
IC50 [4]: > 20 µM
viability at 20 µM [5]: 84%
viability at 20 µM [13]: 60%
viability at 20 µM [7]: 83%
IC50 [8]: > 20 µM
IC50 [9]: 28.3 µM
IC50 [11]: 12.8 µM

C[C@H]1O[C@@H](OCc2cc(O)c3c(c2)C(=O)c2cccc(O)c2C3=O)C[C@@H](N)[C@@H]1O
Activity [1]: inactive
Activity [12]: inactive
IC50 [3]: 11.9 µM
IC50 [4]: > 20 µM
viability at 20 µM [5]: 92%
IC50 [8]: 6.4 µM
IC50 [9]: > 100 µM
IC50 [11]: 7.6 µM

COc1cccc2c1C(=O)c1c(O)c3c(c(O)c1C2=O)C[C@@](O)(C(=O)CO)C[C@@H]3O[C@H]1C[C@H](N)[C@H](O)[C@H](C)O1 [DOXORUBICIN]
Activity [1]: Active
hemolysis at 1 h, 50 µM [2]: 2%
IC50 [3]: > 20 µM
IC50 [4]: > 20 µM
viability at 20 µM [5]: 63%
viability at 20 µM [13]: 61%
viability at 24 h, 20 µM [6]: 100%
viability at 20 µM [7]: 83%
IC50 [8]: > 20 µM
Activity [14]: inactive
IC50 [9]: > 100 µM
Activity [15]: Active
Drug uptake [16]: Active
Activity [17]: inactive
Activity [18]: inactive
IC50 [11]: 0.2 µM

C[C@@H]1O[C@@H](OCc2cc(O)c3c(c2)C(=O)c2cccc(O)c2C3=O)C[C@H](N)[C@H]1O
Activity [1]: inactive
Activity [12]: inactive
hemolysis at 1 h, 50 µM [2]: 3%
IC50 [3]: 7.1 µM
IC50 [4]: 6.9 µM
Drug uptake [19]: Active
IC50 [20]: 3 µM
IC50 [8]: 5.2 µM
Activity [14]: Active
IC50 [9]: 8.6 µM
IC50 [21]: 3 µM
Activity [18]: Active
IC50 [11]: 5.8 µM
